Reference: ChEMBL document CHEMBL1129396, “2-amino-4-oxo-5-substituted-pyrrolo[2,3-d]pyrimidines as nonclassical antifolate inhibitors of thymidylate synthase” (J Med Chem, 1996)

Tests used:
[1] = molecular target: T1, Bifunctional dihydrofolate reductase-thymidylate synthase (Toxoplasma gondii, UniProt Q07422); test: The inhibitory concentration of compound against Dihydrofolate reductases on Toxoplasma gondii
T1 sequence (Q07422 whole entry): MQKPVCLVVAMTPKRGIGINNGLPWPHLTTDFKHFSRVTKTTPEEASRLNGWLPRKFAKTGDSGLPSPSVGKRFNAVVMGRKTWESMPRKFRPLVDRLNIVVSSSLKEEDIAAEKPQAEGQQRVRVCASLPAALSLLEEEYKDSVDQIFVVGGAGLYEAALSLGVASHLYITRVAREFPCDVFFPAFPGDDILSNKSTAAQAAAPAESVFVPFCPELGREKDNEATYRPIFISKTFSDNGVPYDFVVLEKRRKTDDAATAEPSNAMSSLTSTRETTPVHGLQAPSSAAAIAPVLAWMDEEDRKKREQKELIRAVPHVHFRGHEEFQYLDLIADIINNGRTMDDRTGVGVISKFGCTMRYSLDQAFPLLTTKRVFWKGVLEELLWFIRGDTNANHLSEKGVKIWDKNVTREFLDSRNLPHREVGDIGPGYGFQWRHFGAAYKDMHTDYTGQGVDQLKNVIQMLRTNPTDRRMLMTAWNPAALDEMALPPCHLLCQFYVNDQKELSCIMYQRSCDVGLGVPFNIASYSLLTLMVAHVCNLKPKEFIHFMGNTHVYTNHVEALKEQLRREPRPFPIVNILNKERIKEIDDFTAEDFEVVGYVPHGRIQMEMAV
Method in brief: (§1)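 Run at 37 °C with 90 µM dihydrofolic acid as substrate and 119 µM NADPH as cofactor, in the presence of 150 mM KCl.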

Dihydrofolate reductase [2] = molecular target: T2, Dihydrofolate reductase (Rattus norvegicus, UniProt Q920D2); test: The inhibitory concentration of compound against Dihydrofolate reductases on rat liver (rl); assay type: tissue-based; method in brief: as §1
T2 sequence (Q920D2 whole entry): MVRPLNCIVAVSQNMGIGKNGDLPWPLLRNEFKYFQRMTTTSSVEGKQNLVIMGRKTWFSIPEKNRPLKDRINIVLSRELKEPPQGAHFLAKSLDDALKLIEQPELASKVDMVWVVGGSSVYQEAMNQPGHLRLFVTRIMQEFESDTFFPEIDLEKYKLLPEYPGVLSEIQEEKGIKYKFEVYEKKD

[3] = tested on: Squamous carcinoma cell line; test: Growth inhibition of the FaDu Human Squamous Cell carcinoma cell line; assay type: functional, cell-based
[4] = molecular target: Thymidylate synthase (Escherichia coli) (UniProt C3SWJ7); test: Percent inhibition of Thymidylate synthase in Escherichia coli; details: concentration not given here
Dihydrofolate reductase [5] = molecular target: T2, Dihydrofolate reductase; test: The inhibitory concentration of compound against Dihydrofolate reductases on rat liver; method in brief: as §1
Thymidylate synthase [6] = molecular target: Thymidylate synthase (Escherichia coli, UniProt C3SWJ7); test: The inhibitory concentration of compound was evaluated on Escherichia coli Thymidylate synthase
Thymidylate synthase [7] = molecular target: T3, Thymidylate synthase (Lactobacillus casei, UniProt P00469); test: The inhibitory concentration of compound was evaluated on Lactobacillus casei Thymidylate synthase; set-up: species or system Lacticaseibacillus casei
T3 sequence (P00469 whole entry): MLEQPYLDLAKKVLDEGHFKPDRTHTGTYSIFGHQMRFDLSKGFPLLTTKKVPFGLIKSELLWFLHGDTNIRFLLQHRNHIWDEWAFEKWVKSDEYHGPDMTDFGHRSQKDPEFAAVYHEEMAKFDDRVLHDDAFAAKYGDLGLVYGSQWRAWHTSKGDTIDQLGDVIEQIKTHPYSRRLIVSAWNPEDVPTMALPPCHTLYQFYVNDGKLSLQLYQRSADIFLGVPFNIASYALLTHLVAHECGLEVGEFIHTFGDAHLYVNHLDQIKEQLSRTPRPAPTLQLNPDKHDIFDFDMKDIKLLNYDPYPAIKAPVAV

Thymidylate synthase [8] = molecular target: Thymidylate synthase (Homo sapiens, UniProt P04818); test: The inhibitory concentration of compound was evaluated on Human Thymidylate synthase
[9] = molecular target: T4, Thymidylate synthase (Lactobacillus casei) (UniProt P00469); test: Percent inhibition of Thymidylate synthase in Lactobacillus casei; details: Lacticaseibacillus casei; concentration not given here
T4 sequence (whole entry): T3 sequence (P00469 whole entry)

Chain of Thymidylate synthase (Homo sapiens, UniProt P04818) (P04818 whole entry): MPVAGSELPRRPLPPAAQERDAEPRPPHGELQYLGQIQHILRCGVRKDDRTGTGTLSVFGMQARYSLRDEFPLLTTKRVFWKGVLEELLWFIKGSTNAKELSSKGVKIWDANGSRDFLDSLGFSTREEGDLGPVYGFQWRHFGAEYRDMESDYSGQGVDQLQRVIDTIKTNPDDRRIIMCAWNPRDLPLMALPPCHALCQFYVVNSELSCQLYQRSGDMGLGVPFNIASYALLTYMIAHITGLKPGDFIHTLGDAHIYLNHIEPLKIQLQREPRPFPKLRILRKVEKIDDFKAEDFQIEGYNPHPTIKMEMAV
Chain of Thymidylate synthase (Escherichia coli) (C3SWJ7 1-264): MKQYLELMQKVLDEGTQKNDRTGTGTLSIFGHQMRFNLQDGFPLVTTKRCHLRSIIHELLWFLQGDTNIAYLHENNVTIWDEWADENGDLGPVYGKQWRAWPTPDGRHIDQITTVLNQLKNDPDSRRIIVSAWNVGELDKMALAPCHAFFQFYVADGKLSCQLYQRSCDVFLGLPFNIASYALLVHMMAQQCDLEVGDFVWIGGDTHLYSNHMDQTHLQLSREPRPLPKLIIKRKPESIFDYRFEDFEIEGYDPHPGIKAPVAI
Chain of Thymidylate synthase (Escherichia coli, UniProt C3SWJ7) (C3SWJ7 whole entry): as the sequence (C3SWJ7 1-264) above

Question: For `Cc1[nH]c2nc(N)nc(O)c2c1Sc1ccc(Cl)cc1`, which IC50 [1] is on record?
Answer: The IC50 was 3.1 µM.

Question: What about the IC50 (Dihydrofolate reductase [2]) of the same compound?
Answer: The IC50 was 24.6 µM.

Question: And the EC50 [3]?
Answer: Its EC50 is 6.7 µM.

Question: Which results are given for `COc1ccc(Sc2c(C)[nH]c3nc(N)nc(O)c23)cc1OC`?
Answer: EC50 [3]: > 10 µM; inhibition [4]: 30%

Question: `COc1ccc(Sc2c(C)[nH]c3nc(N)[nH]c(=O)c23)cc1OC` was tested. Which IC50 [1] did it give?
Answer: Its IC50 is 20 µM.

Question: What about the IC50 (Dihydrofolate reductase [5]) of the same compound?
Answer: The IC50 was over 21 µM.

Question: Which results are given for `Cc1[nH]c2nc(N)[nH]c(=O)c2c1Sc1ccc2ccccc2c1`?
Answer: IC50 (Thymidylate synthase [6]): > 25 µM; IC50 (Thymidylate synthase [7]): > 25 µM; IC50 (Thymidylate synthase [8]): 2 µM

Question: `Cc1[nH]c2nc(N)nc(O)c2c1Sc1ccc2ccccc2c1` was tested. Which inhibition [4] did it give?
Answer: Its inhibition is 36%.

Question: And the inhibition [9]?
Answer: Its inhibition is 32%.

Question: Which results are given for `Cc1[nH]c2nc(N)[nH]c(=O)c2c1Sc1ccc(Cl)c(Cl)c1`?
Answer: IC50 [1]: 11.7 µM; IC50 (Dihydrofolate reductase [5]): > 20 µM

Question: Which IC50 (Thymidylate synthase [6]) does the source give for `Cc1[nH]c2nc(N)nc(O)c2c1Sc1ccncc1` here?
Answer: The IC50 was over 29 µM.

Question: And the IC50 (Thymidylate synthase [7])?
Answer: The IC50 was 100 µM.

Question: And the IC50 (Thymidylate synthase [8])?
Answer: Its IC50 is 0.34 µM.

Question: What does the source list for `Cc1[nH]c2nc(N)[nH]c(=O)c2c1Sc1ccc([N+](=O)[O-])cc1`?
Answer: IC50 [1]: 244 µM; IC50 (Dihydrofolate reductase [5]): 7470 µM; EC50 [3]: 1.5 µM

Question: How did the EC50 [3] turn out when `Cc1[nH]c2nc(N)nc(O)c2c1Sc1ccccc1` was run?
Answer: The EC50 was over 10 µM.

Question: And the inhibition [4]?
Answer: The inhibition was 30%.

Question: And the IC50 (Thymidylate synthase [6])?
Answer: The IC50 was over 30 µM.

Question: And the IC50 (Thymidylate synthase [7])?
Answer: Its IC50 is over 30 µM.

Question: And the IC50 (Thymidylate synthase [8])?
Answer: Its IC50 is 30 µM.

Question: For `CN(Cc1ccc(S(=O)(=O)N2CCOCC2)cc1)c1ccc2c3c(cccc13)C(N)=N2`, which EC50 [3] is on record?
Answer: Its EC50 is 1 µM.
